In paper PMC6413502 (Molecular pharmaceutics, 2018):
“Also recorded” adds a separate entry of the source. Read-outs that look alike come from different tables or passages of the source.

Legend:
[1] = tested on: scavenger receptors in the liver; details: read-out: IC50, inhibition of 125I-DNA nanoparticle uptake by the liver; previously reported; cited from earlier work
[2] = Micelle formation of PEG-peptides without albumin; type: physicochemical; details: dynamic light scattering, 1–40 nmol in 1 ml 150 mM sodium chloride; for micelle formation (in words): 50 mM sodium phosphate pH 7.4; for critical-micelle-concentration: 50 mM sodium phosphate pH 7.4, no albumin
Summary of the method: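 Particle size of the PEG-peptide was measured by dynamic light scattering at increasing amounts (1–40 nmol in 1 ml buffer) to locate the critical micelle concentration. Sizes are the mean and standard error of ten measurements, after deconvolution by intensity-averaged multimodal distribution.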

[3] = tested on: scavenger receptors in the liver; details: for percent of dose captured by the liver: mouse, in vivo, iv

Row | Substance | micelle formation (in words) [2] | critical-micelle-concentration [2] [µM] | also measured
1 | (Acr-Lys4)3-Acr-Lys-Cys-PEG5kDa [compound 27] | – | – | IC50 [1]: 8 µM
2 | PEG2kDa-Cys-Tyr-(Leu-Lys4)3-Leu-Lys [compound 33] | avoided micelle formation | – | increase in potency (IC50) on decreasing PEG from 5 to 2 kDa ([3]; 33 compared with 32, saturation of liver uptake): 6 fold
3 | PEG5kDa-Cys-Tyr-(Leu-Arg)8 [compound 38] | formed micelles | 2 to 5 | percent of dose captured by the liver [3]: 45%
4 | PEG5kDa-Cys-Tyr-(Leu-Lys4)3-Leu-Lys [compound 32] | avoided micelle formation | – | –
5 | PEG5kDa-Cys-Tyr-(Leu-Lys)4 [compound 37] | formed micelles | 2 to 5 | –
6 | PEG5kDa-Cys-Tyr-(Leu-Lys)6 [compound 36] | formed micelles | 2 to 5 | –
7 | PEG5kDa-Cys-Tyr-(Leu-Lys)8 [compound 35] | formed micelles | 2 to 5 | –
8 | PEG5kDa-Cys-Tyr-(Lys)4-Leu-Lys4-Leu4 [compound 39] | produced measurable micelles; also recorded: formed micelles | 2 to 5 | –
9 | PEG5kDa-Cys-Tyr-(Trp-Lys3)4 [compound 31] | avoided the formation of detectable micelles | – | –
10 | PEG5kDa-Cys-Tyr-Leu4-(Leu-Lys)4-Lys4 [compound 40] | produced measurable micelles; also recorded: formed micelles | 2 to 5 | –
11 | PEG5kDa-Cys-Tyr-Lys25 [compound 26] | – | – | percent of dose captured by the liver [3]: 5%
12 | PEG10kDa-Cys-Tyr-Lys25 [compound 25] | – | – | percent of dose captured by the liver [3]: 5%
13 | PEG20kDa-Cys-Tyr-Lys25 [compound 24] | – | – | percent of dose captured by the liver [3]: 28%
14 | PEG30kDa-Cys-Tyr-Lys10 [compound 20] | – | – | IC50 ([3]; read-out: apparent IC50, saturation of liver uptake, 125I-PEG-peptide i.v. tail vein, 1–80 nmol, triplicate mice, liver at 5 min, assuming 2-mL blood volume): 1500 µM
15 | Tyr-(Phe-Lys4)3Phe-Lys-Cys-PEG5kDa [compound 30] | avoided the formation of detectable micelles | – | –
